Experimental data: paper PMC7923394 (Nature chemical biology, 2020)
Where no end group is shown, it is not given here. The star is where a group is joined. αGalNAc = CC(=O)N[C@@H]1[C@@H](O)[C@@H](O)[C@@H](CO)O[C@@H]1*

Tests used:
Experiment in all cases: Enzyme kinetics, UDP-[3H]-GalNAc transfer to
Type in all cases: biochemical
[1] = system: human GalNAc-T12; settings: peptide as acceptor substrate; Supplementary Fig. 16a
Outline: (§1)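 Radiochemical transfer assay with 0.02–0.03 µM purified enzyme, 0.02–0.7 mM acceptor and 0.2 mM UDP-[3H]-GalNAc in 100 mM sodium cacodylate pH 6.5, 1 mM β-mercaptoethanol and 10 mM MnCl2 at 37 °C. T6 and T12 were HEK293F-expressed and His-Trap purified. Reactions were EDTA-quenched and product separated by Sephadex G10. Initial rates (<30% donor used) were normalised to a fresh-enzyme reference glycopeptide. Runs used 5–7 concentrations, 2–5 repeats, and Michaelis–Menten (± substrate-inhibition) fits.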

[2] = system: human GalNAc-T4; settings: peptide as acceptor substrate; Supplementary Fig. 16a
[3] = biological target: T1, human GalNAc-T6 (Homo sapiens, UniProt Q8NCL4); settings: peptide as acceptor substrate
T1 sequence (Q8NCL4 1-622): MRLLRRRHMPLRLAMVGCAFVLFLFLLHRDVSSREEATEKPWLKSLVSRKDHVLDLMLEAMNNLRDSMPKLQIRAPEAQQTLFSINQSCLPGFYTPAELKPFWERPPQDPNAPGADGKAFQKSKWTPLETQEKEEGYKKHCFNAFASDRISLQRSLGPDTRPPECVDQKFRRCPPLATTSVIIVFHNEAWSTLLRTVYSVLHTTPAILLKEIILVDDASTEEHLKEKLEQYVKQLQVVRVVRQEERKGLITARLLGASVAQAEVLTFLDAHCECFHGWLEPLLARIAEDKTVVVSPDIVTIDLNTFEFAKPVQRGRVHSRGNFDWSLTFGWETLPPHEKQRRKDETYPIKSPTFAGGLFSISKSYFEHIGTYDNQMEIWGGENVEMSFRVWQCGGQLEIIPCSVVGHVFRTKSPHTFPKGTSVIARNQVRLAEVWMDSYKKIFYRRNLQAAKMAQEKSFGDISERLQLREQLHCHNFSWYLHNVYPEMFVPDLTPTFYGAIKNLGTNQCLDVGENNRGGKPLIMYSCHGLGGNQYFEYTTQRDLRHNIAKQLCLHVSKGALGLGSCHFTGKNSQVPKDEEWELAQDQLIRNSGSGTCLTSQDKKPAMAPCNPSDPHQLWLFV
Outline: as §1

[4] = biological target: T2, human GalNAc-T3 (Homo sapiens, UniProt Q14435); settings: naked peptides as acceptor substrates
T2 sequence (Q14435 92-633): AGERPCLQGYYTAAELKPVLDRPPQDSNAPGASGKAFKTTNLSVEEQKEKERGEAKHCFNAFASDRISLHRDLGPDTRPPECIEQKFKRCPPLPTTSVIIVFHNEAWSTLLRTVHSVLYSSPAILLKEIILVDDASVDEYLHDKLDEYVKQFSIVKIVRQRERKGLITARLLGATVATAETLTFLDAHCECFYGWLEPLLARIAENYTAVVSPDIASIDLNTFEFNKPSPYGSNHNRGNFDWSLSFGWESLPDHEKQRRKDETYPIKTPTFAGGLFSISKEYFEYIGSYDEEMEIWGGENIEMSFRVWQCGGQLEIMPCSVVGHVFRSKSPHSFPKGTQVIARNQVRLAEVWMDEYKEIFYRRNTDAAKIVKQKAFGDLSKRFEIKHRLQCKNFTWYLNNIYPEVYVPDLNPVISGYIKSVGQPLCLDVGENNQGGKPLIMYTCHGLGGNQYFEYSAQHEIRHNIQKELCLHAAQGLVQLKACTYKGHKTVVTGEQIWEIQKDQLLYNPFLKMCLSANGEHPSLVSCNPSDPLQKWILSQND
Outline: as §1

Substance: FGF23b: shorter FGF23 model peptide substrate (A171–T178)
- activity of GalNAc-T12 against the peptide [1]: very low
- activity of GalNAc-T4 against the peptide [2]: very low

Substance: FGF23c: FGF23 model glycopeptide substrate (T*171–T178, T* = Thr-O-GalNAc) (T(αGalNAc)PIPRRHT-NH2; UniProt Q9GZV9 171-178, looked up, fragment)
- Km of GalNAc-T6 compared to GalNAc-T3 [3]: slightly better Km
- Kcat of GalNAc-T6 relative to that of GalNAc-T3 ([3]; Supplementary Fig. 16b): ~ 3.5 fold

Substance: GAYAVTPGPAG [OP1]
- activity among the OP1 to OP10 peptide series [4]: the most active of the series
